Data taken from ChEMBL document CHEMBL1147803, “2,5-Disubstituted pyrrolidine carboxylates as potent, orally active sphingosine-1-phosphate (S1P) receptor agonists” (Bioorg Med Chem Lett, 2006).
Activity calls are given as the source filed them. The calls are words filed in the database; no cut-off is given here.

Columns and labels:
[1] = biological target: Sphingosine 1-phosphate receptor 2 (Homo sapiens, UniProt O95136); assay: Displacement of [33P]S1P from S1P2 expressed in CHO cells; type: cell-based
Procedure, shortened: (§1)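 Competitive radioligand binding with [33P]S1P on membranes from CHO cells expressing each of the five S1P receptor subtypes (S1P1–5).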

[2] = biological target: T1, Sphingosine 1-phosphate receptor 3 (Homo sapiens, UniProt Q99500); assay: Displacement of [33P]S1P from S1P3 expressed in CHO cells; type: cell-based; procedure, shortened: as §1
[3] = biological target: T2, Sphingosine 1-phosphate receptor 4 (Homo sapiens, UniProt O95977); assay: Displacement of [33P]S1P from S1P4 expressed in CHO cells; type: cell-based; procedure, shortened: as §1
T2 sequence (O95977 whole entry): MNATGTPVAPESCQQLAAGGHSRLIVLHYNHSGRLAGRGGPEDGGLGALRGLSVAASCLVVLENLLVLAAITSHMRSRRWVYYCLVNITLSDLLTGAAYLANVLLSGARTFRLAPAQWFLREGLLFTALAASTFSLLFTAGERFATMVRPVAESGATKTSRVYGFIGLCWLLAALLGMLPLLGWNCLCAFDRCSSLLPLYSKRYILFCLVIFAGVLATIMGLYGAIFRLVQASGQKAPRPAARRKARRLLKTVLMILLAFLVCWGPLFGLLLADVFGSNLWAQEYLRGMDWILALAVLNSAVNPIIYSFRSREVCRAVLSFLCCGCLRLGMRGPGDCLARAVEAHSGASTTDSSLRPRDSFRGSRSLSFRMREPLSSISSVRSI

[4] = biological target: T3, Sphingosine 1-phosphate receptor 5 (Homo sapiens, UniProt Q9H228); assay: Activity at S1P5 receptor by [35S]GTP-gammaS binding assay; type: functional; conditions: filed as agonist
[5] = biological target: T4, Sphingosine 1-phosphate receptor 1 (Homo sapiens, UniProt P21453); assay: Activity at S1P1 receptor by [35S]GTP-gammaS binding assay; type: functional; conditions: filed as agonist
[6] = biological target: T4, Sphingosine 1-phosphate receptor 1; assay: Displacement of [33P]S1P from S1P1 expressed in CHO cells; type: cell-based; procedure, shortened: as §1
[7] = biological target: T3, Sphingosine 1-phosphate receptor 5; assay: Displacement of [33P]S1P from S1P5 expressed in CHO cells; type: cell-based; procedure, shortened: as §1
[8] = biological target: T1, Sphingosine 1-phosphate receptor 3; assay: Activity at S1P3 receptor by [35S]GTP-gammaS binding assay; type: functional; conditions: filed as agonist
Mus musculus [9] = species: Mus musculus; assay: Lowering of peripheral blood lymphocytes in mouse; type: functional
Procedure, shortened: (§2)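 Mice were dosed orally, and circulating peripheral blood lymphocytes were counted 3 h after administration.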

[10] = Half life in Sprague-Dawley rat at 1 mg/kg, iv or 2 mg/kg, po; type: ADME, organism-based; conditions: in vivo
[11] = Volume of distribution in Sprague-Dawley rat at 1 mg/kg, iv or 2 mg/kg, po; type: ADME, organism-based; conditions: in vivo, read-out: Vdss
[12] = Plasma clearance in Sprague-Dawley rat at 1 mg/kg, iv or 2 mg/kg, po; type: ADME, organism-based
[13] = Bioavailability in Sprague-Dawley rat at 1 mg/kg, iv and 2 mg/kg, po; type: ADME, organism-based; conditions: in vivo
Mus musculus [14] = assay: Lowering of peripheral blood lymphocytes in mouse at 10 mg/kg; type: functional, organism-based; design: dose 10 mg/kg; procedure, shortened: as §2

T4 sequence (P21453 whole entry): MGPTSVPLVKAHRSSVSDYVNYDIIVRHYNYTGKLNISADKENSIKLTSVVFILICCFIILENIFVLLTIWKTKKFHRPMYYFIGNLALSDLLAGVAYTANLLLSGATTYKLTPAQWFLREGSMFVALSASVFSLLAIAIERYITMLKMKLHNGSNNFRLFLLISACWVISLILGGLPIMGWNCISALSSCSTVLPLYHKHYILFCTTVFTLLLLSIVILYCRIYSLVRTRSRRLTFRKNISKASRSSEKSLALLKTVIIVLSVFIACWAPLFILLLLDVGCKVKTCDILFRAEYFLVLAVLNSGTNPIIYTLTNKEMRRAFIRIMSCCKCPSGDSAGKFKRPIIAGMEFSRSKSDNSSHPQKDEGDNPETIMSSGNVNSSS
T3 sequence (Q9H228 whole entry): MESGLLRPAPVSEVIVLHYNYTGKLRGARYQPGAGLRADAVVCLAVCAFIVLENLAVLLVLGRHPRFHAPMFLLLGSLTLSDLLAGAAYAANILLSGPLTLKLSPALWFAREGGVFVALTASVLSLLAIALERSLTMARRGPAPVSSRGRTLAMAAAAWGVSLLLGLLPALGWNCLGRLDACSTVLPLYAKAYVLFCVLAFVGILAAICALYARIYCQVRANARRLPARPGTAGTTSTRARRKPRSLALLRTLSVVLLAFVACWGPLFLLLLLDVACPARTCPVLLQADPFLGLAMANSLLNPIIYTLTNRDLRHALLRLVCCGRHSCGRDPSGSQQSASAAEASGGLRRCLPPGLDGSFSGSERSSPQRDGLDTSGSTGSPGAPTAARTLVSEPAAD
T1 sequence (Q99500 whole entry): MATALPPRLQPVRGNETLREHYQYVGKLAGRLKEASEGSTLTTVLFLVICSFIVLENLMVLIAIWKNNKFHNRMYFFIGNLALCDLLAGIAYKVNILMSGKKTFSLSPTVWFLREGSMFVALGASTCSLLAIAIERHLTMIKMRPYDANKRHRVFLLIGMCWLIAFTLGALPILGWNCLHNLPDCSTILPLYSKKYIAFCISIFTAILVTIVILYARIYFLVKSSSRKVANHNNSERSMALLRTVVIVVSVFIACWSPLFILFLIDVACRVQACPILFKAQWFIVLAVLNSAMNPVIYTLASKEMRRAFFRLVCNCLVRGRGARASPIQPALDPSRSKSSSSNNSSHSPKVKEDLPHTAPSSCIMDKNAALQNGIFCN
Sequence of Sphingosine 1-phosphate receptor 2 (O95136 whole entry): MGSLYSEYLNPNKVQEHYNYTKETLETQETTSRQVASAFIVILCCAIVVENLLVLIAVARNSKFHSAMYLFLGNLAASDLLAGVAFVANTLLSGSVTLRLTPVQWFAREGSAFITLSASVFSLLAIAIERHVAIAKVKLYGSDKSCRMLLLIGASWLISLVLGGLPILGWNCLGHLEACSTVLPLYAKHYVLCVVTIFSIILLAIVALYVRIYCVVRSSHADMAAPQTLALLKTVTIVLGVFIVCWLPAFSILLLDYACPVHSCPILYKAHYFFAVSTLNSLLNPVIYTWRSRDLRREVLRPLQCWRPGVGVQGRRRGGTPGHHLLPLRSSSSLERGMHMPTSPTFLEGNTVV

For O=C(O)C[C@@H]1CC[C@H](c2ccc(-c3noc(-c4ccc(C5CCCC5)cc4F)n3)cc2)N1 (racemic), the IC50 [1] was > 10000 nM, the IC50 [2] was > 10000 nM and the IC50 [3] was 1400 nM. The Activity [4] was “Agonist”, the Activity [5] was “Agonist” and the IC50 [6] was 2.7 nM. For the same compound, the IC50 [7] was 60 nM and the Activity [8] was “Agonist”.
In the case of CC(C)Cc1ccc(-c2nc(-c3ccc([C@@H]4CC[C@@H](CCC(=O)O)N4)cc3)no2)cc1 (racemic), the IC50 [1] is reported as > 10000 nM, the IC50 [2] is reported as 6700 nM and the IC50 [3] is reported as 630 nM. For the same compound, the Activity [4] was “Agonist”, the Activity [5] was “Agonist” and the IC50 [6] was 5.7 nM. The IC50 [7] was 80 nM and the Activity [8] was “Agonist”.
In the case of O=C(O)C[C@@H]1CC[C@H](c2ccc(-c3noc(-c4ccc([C@@H]5CCC(F)(F)C5)cc4)n3)cc2)N1 (racemic) [listing 1 of 2 here], the IC50 ([1]; cho) is reported as > 10000 nM, the IC50 [2] is reported as 2500 nM and the IC50 [3] is reported as 570 nM. The IC50 [6] was 1.2 nM and the IC50 [7] was 13 nM.
In the case of O=C(O)C[C@@H]1CC[C@H](c2ccc(-c3noc(-c4ccc(C5CCCCC5)cc4)n3)cc2)N1 (racemic), the IC50 [1] is reported as > 10000 nM, the IC50 [2] is reported as 1700 nM and the IC50 [3] is reported as 350 nM. The Activity [4] was “Agonist”, the Activity [5] was “Agonist” and the IC50 [6] was 0.7 nM. For the same compound, the IC50 [7] was 20 nM and the Activity [8] was “Agonist”.
For CC(C)Cc1ccc(-c2nc(-c3ccc([C@@H]4CC[C@@H](C(=O)O)N4)cc3)no2)cc1 (racemic), the IC50 [1] was > 10000 nM, the IC50 [2] was 10000 nM and the IC50 [3] was 300 nM. The Activity [4] was “Agonist”, the Activity [5] was “Agonist” and the IC50 [6] was 17 nM. For the same compound, the IC50 [7] was 180 nM and the Activity [8] was “Agonist”.
In the case of O=C(O)C[C@@H]1CC[C@H](c2ccc(-c3noc(-c4ccc([C@@H]5CCC(F)(F)C5)cc4)n3)cc2)N1 (stereo in doubt; form 2) [listing 1 of 2 here], the IC50 [1] is reported as > 10000 nM, the IC50 [2] is reported as 3800 nM and the ED50 (Mus musculus [9]) is reported as 0.3 mg/kg. For the same compound, the half-life [10] was 2.2 h, the IC50 [3] was 720 nM and the Vd [11] was 2.3 L/kg. It also gave an IC50 [6] of 0.64 nM, a clearance [12] of 9.7 mL/min/kg and an IC50 [7] of 15 nM. It also gave a bioavailability [13] of 48%.
With O=C(O)C[C@@H]1CC[C@H](c2ccc(-c3noc(-c4ccc(C5CCCC5)c(F)c4)n3)cc2)N1 (racemic) the IC50 [1] was > 10000 nM, the IC50 [2] was 7600 nM and the IC50 [3] was 2100 nM. For the same compound, the Activity [4] was “Agonist”, the Activity [5] was “Agonist” and the IC50 [6] was 2 nM. For the same compound, the IC50 [7] was 30 nM and the Activity [8] was “Agonist”.
In the case of O=C(O)C[C@@H]1CC[C@H](c2ccc(-c3noc(-c4ccc([C@@H]5CCC(F)(F)C5)cc4)n3)cc2)N1 (stereo in doubt; form 1) [listing 1 of 2 here], the Activity [4] is reported as “Agonist”, the Activity [5] is reported as “Agonist” and the Activity [8] is reported as “Agonist”.
For O=C(O)C[C@@H]1CC[C@H](c2ccc(-c3noc(-c4ccc([C@H]5CCC(F)(F)C5)cc4)n3)cc2)N1 (racemic), the IC50 [1] was > 10000 nM, the IC50 [2] was 2200 nM and the IC50 [3] was 720 nM. The Activity [4] was “Agonist”, the Activity [5] was “Agonist” and the IC50 [6] was 0.8 nM. For the same compound, the IC50 [7] was 16 nM and the Activity [8] was “Agonist”.
For O=C(O)C[C@@H]1CC[C@H](c2ccc(-c3noc(-c4ccc([C@@H]5CCC(F)(F)C5)cc4)n3)cc2)N1 (stereo in doubt; form 1) [listing 2 of 2 here], the IC50 ([1]; cho) was > 10000 nM, the IC50 [2] was 7800 nM and the IC50 [3] was 1500 nM. The IC50 [6] was 2.9 nM and the IC50 [7] was 19 nM.
With CC(C)Cc1ccc(-c2nc(-c3ccc([C@H]4CC[C@@H](CC(=O)O)N4)cc3)no2)cc1 (racemic) the IC50 [1] was > 10000 nM, the IC50 [2] was > 10000 nM and the Activity (Mus musculus [14]) was “Active”. The half-life [10] was 4.1 h, the IC50 [3] was 1000 nM and the Activity [4] was “Agonist”. The Vd [11] was 2.9 L/kg, the Activity [5] was “Agonist” and the IC50 [6] was 3.3 nM. For the same compound, the clearance [12] was 6.6 mL/min/kg, the IC50 [7] was 200 nM and the bioavailability [13] was 48%. For the same compound, the Activity [8] was “Agonist”.
With CC(C)Cc1ccc(-c2nc(-c3ccc([C@H]4CC[C@@H](CCC(=O)O)N4)cc3)no2)cc1 (racemic) the IC50 [1] was > 10000 nM, the IC50 [2] was > 10000 nM and the IC50 [3] was 540 nM. For the same compound, the Activity [4] was “Agonist”, the Activity [5] was “Agonist” and the IC50 [6] was 4.5 nM. For the same compound, the IC50 [7] was 30 nM and the Activity [8] was “Agonist”.
In the case of CC(C)Cc1ccc(-c2nc(-c3ccc([C@H]4CC[C@@H](C(=O)O)N4)cc3)no2)cc1 (racemic), the IC50 [1] is reported as > 10000 nM, the IC50 [2] is reported as > 10000 nM and the IC50 [3] is reported as 1000 nM. For the same compound, the Activity [4] was “Agonist”, the Activity [5] was “Agonist” and the IC50 [6] was 75 nM. For the same compound, the IC50 [7] was 1280 nM and the Activity [8] was “Agonist”.
With CC(C)Cc1ccc(-c2nc(-c3ccc([C@@H]4CC[C@@H](CC(=O)O)N4)cc3)no2)cc1 (racemic) the IC50 [1] was > 10000 nM, the IC50 [2] was > 10000 nM and the Activity (Mus musculus [14]) was “Active”. For the same compound, the half-life [10] was 3.5 h, the IC50 [3] was 700 nM and the Activity [4] was “Agonist”. For the same compound, the Vd [11] was 3 L/kg, the Activity [5] was “Agonist” and the IC50 [6] was 8 nM. It also gave a clearance [12] of 8.4 mL/min/kg, an IC50 [7] of 100 nM and a bioavailability [13] of 40%. The Activity [8] was “Agonist”.
For O=C(O)C[C@@H]1CC[C@H](c2ccc(-c3noc(-c4ccc([C@@H]5CCC(F)(F)C5)cc4)n3)cc2)N1 (racemic) [listing 2 of 2 here], the Activity [4] was “Agonist”, the Activity [5] was “Agonist” and the Activity [8] was “Agonist”.
For O=C(O)C[C@@H]1CC[C@H](c2ccc(-c3noc(-c4ccc([C@@H]5CCC(F)(F)C5)cc4)n3)cc2)N1 (stereo in doubt; form 2) [listing 2 of 2 here], the Activity [4] was “Agonist”, the Activity [5] was “Agonist” and the Activity [8] was “Agonist”.
